IC50 data for 5 molecules are collected here from ChEMBL document CHEMBL1141409, “Structures, biogenesis, and biological activities of pyrano[4,3-c]isochromen-4-one derivatives from the Fungus Phellinus igniarius” (J Nat Prod, 2007).

The subject of one test is HCT-8. Briefly: Cytotoxicity against human HCT8 cells. Format: cell-based.
A further test has as its system A549. Briefly: Cytotoxicity against human A549 cells. The class given is cell-based.
Test [1] in a line: Cytotoxicity against human Bel7402 cells. Format: cell-based. The conditions noted are these: Bel-7402.
Test [2] can be described thus: Cytotoxicity against human […] cells. Format: cell-based.
In the next test the test system is Liver microsomes. As to the kind of experiment: Antioxidant activity assessed as inhibition of rat liver microsomal lipid peroxidation. Format: functional, Microsome.
For test [3], the target named is T1, Tyrosine-protein phosphatase non-receptor type 1 (Homo sapiens, UniProt P18031).
T1 sequence (P18031 whole entry): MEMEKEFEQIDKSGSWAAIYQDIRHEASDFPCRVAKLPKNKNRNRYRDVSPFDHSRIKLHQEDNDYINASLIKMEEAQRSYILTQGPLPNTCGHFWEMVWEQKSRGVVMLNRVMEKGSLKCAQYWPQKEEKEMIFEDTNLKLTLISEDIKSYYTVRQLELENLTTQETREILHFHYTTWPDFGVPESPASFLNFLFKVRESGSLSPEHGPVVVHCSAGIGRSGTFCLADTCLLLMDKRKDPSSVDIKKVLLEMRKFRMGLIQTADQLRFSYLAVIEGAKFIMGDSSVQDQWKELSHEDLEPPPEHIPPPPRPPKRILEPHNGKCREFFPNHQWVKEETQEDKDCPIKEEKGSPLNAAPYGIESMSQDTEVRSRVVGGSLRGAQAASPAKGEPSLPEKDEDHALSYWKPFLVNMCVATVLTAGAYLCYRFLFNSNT
As to the kind of experiment: Inhibition of human PTP1B. Summed up: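 Recombinant GST-tagged human PTP1B, purified from bacterial pellets on a GST bead column. Substrate 3 mM p-NPP in HEPES buffer, pH 7.0. Compounds dissolved in DMSO, 10% DMSO final in all reactions. First screened at 10 µM for 10 min at 30 °C. Reaction started by adding enzyme and stopped with 1 M NaOH. End-point p-nitrophenol absorbance at 405 nm.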

As a reminder, the IC50 is the concentration that inhibits the measured activity by half. Turning to `O=c1oc2cc(-c3c(-c4ccc(O)c(O)c4)oc4cc(/C=C/c5ccc(O)c(O)c5)oc(=O)c34)oc(=O)c2c2cc(O)c(O)cc12` [PHELLIGRIDIN H], the IC50 with HCT-8 was over 10 µg/mL; in the test on A549, over 10 µg/mL; in test [1], over 10 µg/mL; in test [2] it was over 10 µg/mL; in the test on Liver microsomes, 4.8 µM.

Turning to `CC[C@@]1(O)C(=O)OCc2c1cc1n(c2=O)Cc2cc3c(CN(C)C)c(O)ccc3nc2-1` [TOPOTECAN], the IC50 was 1.6 µM with HCT-8, 3.1 µM with A549, 1.4 µM in test [1] and 1.2 µM in test [2].

For the molecule `CC1=CC(=O)[C@H](c2c(O)cc(/C=C/c3ccc(O)c(O)c3)oc2=O)[C@@H](c2ccc(O)c(O)c2)O1` [DAVALLIALACTONE], the IC50 in the test with HCT-8 was over 10 µg/mL; with A549, over 10 µg/mL; in test [1], over 10 µg/mL; in test [2], over 10 µg/mL; in the test on Liver microsomes, 8.2 µM.

Turning to `O=C(O)c1cc2oc(=O)c3cc(O)c(O)cc3c2c(=O)o1` [PHELLIGRIDIN J], the half-inhibitory concentration (IC50) with HCT-8 was 8.4 µM; in the test on A549, 4.2 µM; in test [1] it was 9.2 µM; in test [3], over 10 µM; in test [2], 7.2 µM; with Liver microsomes, 6.5 µM.

On to `O=c1oc(/C=C/c2ccc(O)c(O)c2)cc(O)c1-c1cc(O)c(O)cc1/C=C/c1cc2oc(=O)c3cc(O)c(O)cc3c2c(=O)o1` [PHELLIGRIDIN I], for which the IC50 in the test on HCT-8 is over 10 µg/mL; with A549 it was over 10 µg/mL; in test [1], over 10 µg/mL; in test [3], 3 µM; in test [2] it was over 10 µg/mL; with Liver microsomes, 3.7 µM.
